Source: ChEMBL document CHEMBL2086252, “Syntheses and evaluation of anticonvulsant activity of novel branched alkyl carbamates” (J Med Chem, 2012)
Calls of active or inactive are those of the source. The rule behind the calls is not given here.

What was measured:
Mus musculus [1] = test: Protective index, ratio of TD50 for ip dosed albino CF1 mouse by rotarod test to ED50 for ip dosed albino CF1 mouse by 6 Hz psychomotor seizure test; assay type: functional
Method in brief: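 Protective index calculated as TD50/ED50, with TD50 and ED50 taken from the same species and dosing route.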

Mus musculus [2] = test: Anticonvulsant activity in albino CF1 mouse assessed as protection against subcutaneous metrazol-induced seizures at 30 mg/kg, ip after 0.5 hrs; assay type: functional, organism-based; parameters: dose 30 mg/kg
Method in brief: (§1)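 Mice dosed ip at 30, 100 or 300 mg/kg, then tested 0.5 h and 4 h after administration in the MES or scMet test. Protection was recorded as animals protected over animals tested. Neurotoxicity was recorded as motor impairment or sedation, as animals affected over animals tested.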

Mus musculus [3] = test: Anticonvulsant activity in albino CF1 mouse assessed as protection against subcutaneous metrazol-induced seizures at 100 mg/kg, ip after 0.5 hrs; assay type: functional, organism-based; parameters: dose 100 mg/kg; method in brief: as §1
Mus musculus [4] = test: Anticonvulsant activity in albino CF1 mouse assessed as protection against subcutaneous metrazol-induced seizures at 30 mg/kg, ip after 4 hrs; assay type: functional, organism-based; parameters: dose 30 mg/kg; method in brief: as §1
Mus musculus [5] = test: Anticonvulsant activity in albino CF1 mouse assessed as protection against subcutaneous metrazol-induced seizures at 100 mg/kg, ip after 4 hrs; assay type: functional, organism-based; parameters: dose 100 mg/kg; method in brief: as §1
Mus musculus [6] = test: Anticonvulsant activity in albino CF1 mouse assessed as protection against subcutaneous metrazol-induced seizures at 300 mg/kg, ip after 4 hrs; assay type: functional, organism-based; parameters: dose 300 mg/kg; method in brief: as §1
Mus musculus [7] = test: Anticonvulsant activity in albino CF1 mouse assessed as protection against maximal electroshock-induced seizures at 30 mg/kg, ip after 0.5 hrs; assay type: functional, organism-based; parameters: dose 30 mg/kg; method in brief: as §1
Mus musculus [8] = test: Anticonvulsant activity in albino CF1 mouse assessed as protection against maximal electroshock-induced seizures at 100 mg/kg, ip after 0.5 hrs; assay type: functional, organism-based; parameters: dose 100 mg/kg; method in brief: as §1
Mus musculus [9] = test: Anticonvulsant activity in albino CF1 mouse assessed as protection against maximal electroshock-induced seizures at 30 mg/kg, ip after 4 hrs; assay type: functional, organism-based; parameters: dose 30 mg/kg; method in brief: as §1
Mus musculus [10] = test: Anticonvulsant activity in albino CF1 mouse assessed as protection against maximal electroshock-induced seizures at 100 mg/kg, ip after 4 hrs; assay type: functional, organism-based; parameters: dose 100 mg/kg; method in brief: as §1
Mus musculus [11] = test: Anticonvulsant activity in albino CF1 mouse assessed as protection against maximal electroshock-induced seizures at 300 mg/kg, ip after 4 hrs; assay type: functional, organism-based; parameters: dose 300 mg/kg; method in brief: as §1
Mus musculus [12] = test: Neurotoxicity in albino CF1 mouse assessed as minimal motor impairment at 30 mg/kg, ip after 0.5 hrs by rotarod test; assay type: toxicity, organism-based; parameters: dose 30 mg/kg, route intraperitoneal; conditions: in vivo; method in brief: as §1
Mus musculus [13] = test: Neurotoxicity in albino CF1 mouse assessed as minimal motor impairment at 100 mg/kg, ip after 0.5 hrs by rotarod test; assay type: toxicity, organism-based; parameters: dose 100 mg/kg, route intraperitoneal; conditions: in vivo; method in brief: as §1
Mus musculus [14] = test: Neurotoxicity in albino CF1 mouse assessed as minimal motor impairment at 30 mg/kg, ip after 4 hrs by rotarod test; assay type: toxicity, organism-based; parameters: dose 30 mg/kg, route intraperitoneal; conditions: in vivo; method in brief: as §1
Mus musculus [15] = test: Neurotoxicity in albino CF1 mouse assessed as minimal motor impairment at 100 mg/kg, ip after 4 hrs by rotarod test; assay type: toxicity, organism-based; parameters: dose 100 mg/kg, route intraperitoneal; conditions: in vivo; method in brief: as §1
Mus musculus [16] = test: Neurotoxicity in albino CF1 mouse assessed as minimal motor impairment at 300 mg/kg, ip after 4 hrs by rotarod test; assay type: toxicity, organism-based; parameters: dose 300 mg/kg, route intraperitoneal; conditions: in vivo; method in brief: as §1
Rattus norvegicus [17] = test: Anticonvulsant activity in Sprague-Dawley albino rat assessed as protection against maximal electroshock-induced seizures at 30 mg/kg, po after 15 mins; assay type: functional, organism-based; parameters: dose 30 mg/kg
Method in brief: (§2)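 Rats dosed orally. Anti-MES protection was scored as animals protected over animals tested at each time after dosing. Neurotoxicity was scored as motor impairment or sedation, as animals affected over animals tested.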

Rattus norvegicus [18] = test: Anticonvulsant activity in Sprague-Dawley albino rat assessed as protection against maximal electroshock-induced seizures at 30 mg/kg, po after 30 mins; assay type: functional, organism-based; parameters: dose 30 mg/kg; method in brief: as §2
Rattus norvegicus [19] = test: Anticonvulsant activity in Sprague-Dawley albino rat assessed as protection against maximal electroshock-induced seizures at 30 mg/kg, po after 1 hr; assay type: functional, organism-based; parameters: dose 30 mg/kg; method in brief: as §2
Rattus norvegicus [20] = test: Anticonvulsant activity in Sprague-Dawley albino rat assessed as protection against maximal electroshock-induced seizures at 30 mg/kg, po after 2 hrs; assay type: functional, organism-based; parameters: dose 30 mg/kg; method in brief: as §2
Rattus norvegicus [21] = test: Anticonvulsant activity in Sprague-Dawley albino rat assessed as protection against maximal electroshock-induced seizures at 30 mg/kg, po after 4 hrs; assay type: functional, organism-based; parameters: dose 30 mg/kg; method in brief: as §2
Rattus norvegicus [22] = test: Neurotoxicity in Sprague-Dawley albino rat assessed as minimal motor impairment at 30 mg/kg, po by rotarod test; assay type: toxicity, organism-based; parameters: dose 30 mg/kg, route oral; conditions: in vivo; method in brief: as §2
Mus musculus [23] = test: Anticonvulsant activity in ip dosed albino CF-1 mouse assessed as protection against 6 Hz psychomotor seizure; assay type: functional; conditions: albino CF-1, ip
Method in brief: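 Quantitative testing: rats dosed orally or ip in MES and scMet tests, and mice dosed ip, including the 6 Hz (32 mA) psychomotor seizure test. ED50 and TD50 were reported in mg/kg with ranges in parentheses. Protective index was calculated as TD50/ED50.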

Rattus norvegicus [24] = test: Anticonvulsant activity in Sprague-Dawley albino rat assessed as protection against pilocarpine-induced status epilepticus at 65 mg/kg, ip; assay type: functional, organism-based; parameters: dose 65 mg/kg
Method in brief: (§3)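 Pilocarpine status epilepticus model in rats. Number and severity of convulsive seizures were observed behaviourally.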

Rattus norvegicus [25] = test: Neurotoxicity in pilocarpine-induced status epilepticus Sprague-Dawley albino rat model assessed as minimal motor impairment at 100 mg/kg, ip after 0.25 hr by rotarod test; assay type: toxicity, organism-based; parameters: dose 100 mg/kg, route intraperitoneal; conditions: in vivo
Rattus norvegicus [26] = test: Neurotoxicity in pilocarpine-induced status epilepticus Sprague-Dawley albino rat model assessed as minimal motor impairment at 300 mg/kg, ip after 0.25 hr by rotarod test; assay type: toxicity, organism-based; parameters: dose 300 mg/kg, route intraperitoneal; conditions: in vivo
Method in brief: (§4)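 Rat pilocarpine status epilepticus model: test carbamate given at 0 or 30 min after the first observed Racine stage 3 motor seizure, which marks SE onset. Neurotoxicity was scored within the same model.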

Rattus norvegicus [27] = test: Neurotoxicity in pilocarpine-induced status epilepticus Sprague-Dawley albino rat model assessed as minimal motor impairment at 30 mg/kg, ip after 0.25 hr by rotarod test; assay type: toxicity, organism-based; parameters: dose 30 mg/kg, route intraperitoneal; conditions: in vivo; method in brief: as §4
Rattus norvegicus [28] = test: Neurotoxicity in pilocarpine-induced status epilepticus Sprague-Dawley albino rat model assessed as minimal motor impairment at 100 mg/kg, ip after 0.5 hrs by rotarod test; assay type: toxicity, organism-based; parameters: dose 100 mg/kg, route intraperitoneal; conditions: in vivo
Rattus norvegicus [29] = test: Neurotoxicity in pilocarpine-induced status epilepticus Sprague-Dawley albino rat model assessed as minimal motor impairment at 300 mg/kg, ip after 0.5 hrs by rotarod test; assay type: toxicity, organism-based; parameters: dose 300 mg/kg, route intraperitoneal; conditions: in vivo; method in brief: as §4
Rattus norvegicus [30] = test: Neurotoxicity in pilocarpine-induced status epilepticus Sprague-Dawley albino rat model assessed as minimal motor impairment at 30 mg/kg, ip after 0.5 hrs by rotarod test; assay type: toxicity, organism-based; parameters: dose 30 mg/kg, route intraperitoneal; conditions: in vivo; method in brief: as §4
Rattus norvegicus [31] = test: Neurotoxicity in pilocarpine-induced status epilepticus Sprague-Dawley albino rat model assessed as minimal motor impairment at 100 mg/kg, ip after 1 hr by rotarod test; assay type: toxicity, organism-based; parameters: dose 100 mg/kg, route intraperitoneal; conditions: in vivo
Rattus norvegicus [32] = test: Neurotoxicity in pilocarpine-induced status epilepticus Sprague-Dawley albino rat model assessed as minimal motor impairment at 30 mg/kg, ip after 1 hr by rotarod test; assay type: toxicity, organism-based; parameters: dose 30 mg/kg, route intraperitoneal; conditions: in vivo; method in brief: as §4
Rattus norvegicus [33] = test: Neurotoxicity in pilocarpine-induced status epilepticus Sprague-Dawley albino rat model assessed as minimal motor impairment at 100 mg/kg, ip after 2 hrs by rotarod test; assay type: toxicity, organism-based; parameters: dose 100 mg/kg, route intraperitoneal; conditions: in vivo
Rattus norvegicus [34] = test: Neurotoxicity in pilocarpine-induced status epilepticus Sprague-Dawley albino rat model assessed as minimal motor impairment at 30 mg/kg, ip after 2 hrs by rotarod test; assay type: toxicity, organism-based; parameters: dose 30 mg/kg, route intraperitoneal; conditions: in vivo; method in brief: as §4
Rattus norvegicus [35] = test: Neurotoxicity in pilocarpine-induced status epilepticus Sprague-Dawley albino rat model assessed as minimal motor impairment at 100 mg/kg, ip after 4 hrs by rotarod test; assay type: toxicity, organism-based; parameters: dose 100 mg/kg, route intraperitoneal; conditions: in vivo
Rattus norvegicus [36] = test: Neurotoxicity in pilocarpine-induced status epilepticus Sprague-Dawley albino rat model assessed as minimal motor impairment at 30 mg/kg, ip after 4 hrs by rotarod test; assay type: toxicity, organism-based; parameters: dose 30 mg/kg, route intraperitoneal; conditions: in vivo; method in brief: as §4
Rattus norvegicus [37] = test: Anticonvulsant activity in ip dosed Sprague-Dawley albino rat assessed as protection against pilocarpine-induced status epilepticus after 0.5 hrs; assay type: functional; method in brief: as §3
Rattus norvegicus [38] = test: Neurotoxicity in pilocarpine-induced status epilepticus Sprague-Dawley albino rat model assessed as minimal motor impairment at 50 mg/kg, ip after 0.5 hrs by rotarod test; assay type: toxicity, organism-based; parameters: dose 50 mg/kg, route intraperitoneal; conditions: in vivo; method in brief: as §4
Rattus norvegicus [39] = test: Neurotoxicity in pilocarpine-induced status epilepticus Sprague-Dawley albino rat model assessed as minimal motor impairment at 160 mg/kg, ip after 0.5 hrs by rotarod test; assay type: toxicity, organism-based; parameters: dose 160 mg/kg, route intraperitoneal; conditions: in vivo

For `CC(C)C(COC(N)=O)C(C)C`, the “Ratio TD50/ED50” value (Mus musculus [1]) was 3.4, the Activity (Mus musculus [2]) was “inactive” and the Activity (Mus musculus [3]) was “inactive”. The Activity (Mus musculus [4]) was “inactive”, the Activity (Mus musculus [5]) was “inactive” and the Activity (Mus musculus [6]) was “inactive”. For the same compound, the Activity (Mus musculus [7]) was “inactive”, the Activity (Mus musculus [8]) was “inactive” and the Activity (Mus musculus [9]) was “inactive”. The Activity (Mus musculus [10]) was “inactive”, the Activity (Mus musculus [11]) was “inactive” and the Activity (Mus musculus [12]) was “Non-toxic”. The Activity (Mus musculus [13]) was “Non-toxic”, the Activity (Mus musculus [14]) was “Non-toxic” and the Activity (Mus musculus [15]) was “Non-toxic”. For the same compound, the Activity (Mus musculus [16]) was “Non-toxic”, the Activity (Rattus norvegicus [17]) was “inactive” and the Activity (Rattus norvegicus [18]) was “inactive”. The Activity (Rattus norvegicus [19]) was “inactive”, the Activity (Rattus norvegicus [20]) was “inactive” and the Activity (Rattus norvegicus [21]) was “inactive”. For the same compound, the Activity (Rattus norvegicus [22]) was “Non-toxic”, the ED50 (Mus musculus [23]) was 41 mg/kg and the Activity (Rattus norvegicus [24]) was “Active”. For the same compound, the Activity (Rattus norvegicus [25]) was “Toxic”, the Activity (Rattus norvegicus [26]) was “Toxic” and the Activity (Rattus norvegicus [27]) was “Non-toxic”. For the same compound, the Activity (Rattus norvegicus [28]) was “Toxic”, the Activity (Rattus norvegicus [29]) was “Toxic” and the Activity (Rattus norvegicus [30]) was “Non-toxic”. For the same compound, the Activity (Rattus norvegicus [31]) was “Non-toxic”, the Activity (Rattus norvegicus [32]) was “Non-toxic” and the Activity (Rattus norvegicus [33]) was “Non-toxic”. For the same compound, the Activity (Rattus norvegicus [34]) was “Non-toxic”, the Activity (Rattus norvegicus [35]) was “Non-toxic” and the Activity (Rattus norvegicus [36]) was “Non-toxic”. The ED50 (Rattus norvegicus [37]) was 94 mg/kg, the ED97 (Rattus norvegicus [37]) was 184 mg/kg and the Activity (Rattus norvegicus [38]) was “Non-toxic”. The Activity (Rattus norvegicus [39]) was “Toxic”.
